Most compounds without a hit are left out; they make up all but 1.3% or so of the library.
DAGLB inh: diacylglycerol lipase beta (human) inhibition. Q8NCG7. HEK293T DAGLB membrane lysate, EnzChek fluorogenic substrate. inhibition, % at 5.17 µM. actives 0.059% (n = 340,000); in the data active = inhibition above about 34%
Target sequence (Q8NCG7 whole entry, looked up): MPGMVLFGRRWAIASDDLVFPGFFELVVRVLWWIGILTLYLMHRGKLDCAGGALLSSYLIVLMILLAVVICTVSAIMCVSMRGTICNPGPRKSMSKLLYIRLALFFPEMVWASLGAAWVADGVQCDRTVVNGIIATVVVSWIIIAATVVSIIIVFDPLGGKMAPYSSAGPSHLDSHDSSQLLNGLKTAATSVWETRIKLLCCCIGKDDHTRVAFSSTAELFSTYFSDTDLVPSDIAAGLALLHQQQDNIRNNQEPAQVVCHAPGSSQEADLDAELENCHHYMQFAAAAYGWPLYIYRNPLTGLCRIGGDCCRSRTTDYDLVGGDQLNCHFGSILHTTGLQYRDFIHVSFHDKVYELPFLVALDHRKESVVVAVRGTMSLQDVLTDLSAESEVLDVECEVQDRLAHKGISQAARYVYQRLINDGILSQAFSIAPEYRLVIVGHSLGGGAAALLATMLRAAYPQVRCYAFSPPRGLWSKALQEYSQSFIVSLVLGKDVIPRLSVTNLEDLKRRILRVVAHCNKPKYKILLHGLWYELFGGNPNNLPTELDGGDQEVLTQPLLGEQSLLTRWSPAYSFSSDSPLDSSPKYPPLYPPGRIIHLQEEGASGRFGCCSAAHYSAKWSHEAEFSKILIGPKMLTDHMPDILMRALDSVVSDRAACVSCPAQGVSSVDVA
iPSC survival up: hiPSC single-cell survival enhancement; ATPlite luminescence; 100% = ROCK inhibitor wells, 0% = DMSO; survival enhancement, % at 20 µM; actives 0.044% (n = 360,000); in the data active = survival enhancement above about 18%;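 note: cells exposed to compounds for 16 hours before the ATP read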
FAS-TE inh: inhibitors of human fatty acid synthase thioesterase domain | recombinant FAS-TE, OMFH fluorogenic substrate, fluorescence endpoint | P49327 | actives 0.67% (n = 360,000) | inhibition, % at 15 µM | AID 602261;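 active = compounds whose normalised, plate-corrected inhibition of enzyme fluorescence in the single-dose primary screen is 50% or more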
MT1-MMP act inh: blocks activation of human MT1-MMP. HT1080 RFP-PRO-GFP cells, GFP/RFP ratio fluorescence, overnight; percent of plate control window, DMSO zero. actives 0.061% (n = 360,000). P50281. GFP/RFP ratio change, % at 20 µM;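 active = GFP/RFP ratio change of at least 30% with cell ATP level not reduced by more than half and red fluorescence within 50% of control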
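Assay system: HT1080 cells carrying an RFP-PRO-GFP reporter | Dosing: Single dose of 20 µM compound, 1% DMSO final | Incubation: Cells overnight before dosing, compound overnight, 37 °C, 5% CO2 | Evaluation: GFP/RFP fluorescence ratio | Control set: DMSO and RFP-L50D-GFP cell wells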
SKN-1 inh: inhibitors of C. elegans SKN-1. C. elegans VP596 Pgst-4::GFP/RFP ratio, acrylamide-induced, 24 h. actives 0.49% (n = 360,000). inhibition, % at 21.8 µM;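 active = interference check ratio from 0.5 to 1.5 plus GFP to RFP signal ratio inhibition reaching or exceeding a fixed threshold, cut at about 30% in these data, passing the limit was not always enough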
FAS-TE conf: confirmation of human fatty acid synthase thioesterase inhibitors | recombinant FAS-TE, OMFH fluorogenic substrate, fluorescence | shares compounds with FAS-TE inh | actives 45% (n = 2,300) | inhibition, % at 15 µM;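 active = compounds inhibiting the enzyme by at least 50% at 15 µM in any one of the replicates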
Numbers stand for hits; 0 = inactive; - = no result shown.

SMILES	DAGLB inh	iPSC survival up	FAS-TE inh	MT1-MMP act inh	SKN-1 inh	FAS-TE conf
O=C(COc1ccc([N+](=O)[O-])cc1)Nc1ccc2c(c1)OCO2	0	0	59	0	0	0
O=[N+]([O-])c1cc(-c2nnc(C34CC5CC(CC(C5)C3)C4)o2)cc([N+](=O)[O-])c1	0	0	53	0	0	0
Cc1ccc(-c2cc(C(F)F)n3ncc(C(=O)N4CCc5ccccc5C4)c3n2)cc1	0	0	53	0	0	0
O=C(O)CC(NC(=O)CC(c1ccccc1)c1ccccc1)c1cccc([N+](=O)[O-])c1 (centres undefined)	0	0	56	0	0	66
Nc1c(/C=C2/C=CC(=O)C(O)=C2)c(=O)nc2sc(CC(=O)N3CCOCC3)nn12	0	0	0	0	0	-
O=C1C(Cc2ccccc2)Nc2ncnc(N3CCCCC3)c2N1Cc1ccc(Cl)cc1 (centres undefined)	0	0	0	0	0	-
C[C@H]1CN([C@@H](C)CO)C(=O)c2cc(Br)cnc2O[C@H]1CN(C)C(=O)C1CC1	0	0	0	0	0	-
CCN1C(=O)[C@@H]2[C@@H](c3ccc(-c4ccc(C(C)=O)cc4)c(OC)c3)N3CCCC[C@@]3(C(=O)OC)[C@@H]2C1=O	0	0	0	0	0	-
COc1ccc2[nH]c3c(c2c1)CCN1C(=O)C(CC(=O)NCc2ccco2)C[C@H](C(=O)N2CCOCC2)[C@@]31CCC1CCCC1 (some centres undefined)	0	0	65	0	0	76
O=C(Nc1nc(-c2ccccc2)cs1)c1ccccc1NS(=O)(=O)c1ccc(F)cc1	0	0	0	0	0	-
Cc1cc(C)n(C(=O)/C(C#N)=N\Nc2ccccc2[N+](=O)[O-])n1	0	0	0	0	0	-
CCN1C(=O)[C@H]2[C@@H](c3ccc(-c4cccc(Cl)c4)c(OC)c3)N[C@@](CC(C)C)(C(=O)OC)[C@H]2C1=O	0	0	0	0	0	-
COc1ccc([C@@H]2[C@@H]3C(=O)N(C(C)(C)C)C(=O)[C@@H]3[C@]3(Cc4ccc(Cl)cc4)C(=O)N(c4cccc(F)c4)C(=O)N23)cc1	0	0	72	0	0	0
CCN1C(=O)[C@H]2[C@@H](c3ccc(-c4ccc(F)cc4)c(OC)c3)N[C@@](Cc3ccccc3)(C(=O)OC)[C@H]2C1=O	0	0	90	0	0	0
CCCCCCCCN1C(=O)[C@H](CC(=O)NCCCOCCCC)C[C@@]2(C(=O)OC)CCCCC=C12	-	0	0	0	0	-
C[C@H](NC(=O)C1CCN(S(=O)(=O)c2ccccc2)CC1)C(=O)NCc1cccc(Cl)c1	0	0	0	0	0	-
Cc1c(Br)c([N+](=O)[O-])nn1CC(=O)Nc1ccccn1	0	0	0	0	0	-
C=CCN1c2ccccc2[C@]23C[C@@H](C(=O)OC)N(C(=O)NC4CCCC4)C2=NC(C(=O)OC)=C(C(=O)OC)[C@H]13	0	0	75	0	0	0
COC(=O)c1ccc(C(=O)OC)c(NC(=O)N2c3ccccc3Sc3ccccc32)c1	0	0	0	0	0	-
Cc1cc(C)c(C#N)c(SCC(=O)c2ccc(Cl)cc2Cl)n1	0	0	72	0	0	37
Cc1cccc(N2C(=O)CC(Sc3nc(C)cc(C)n3)C2=O)c1 (centres undefined)	0	0	0	0	0	-
CCC(=O)OCCNc1cc(Sc2nc3ccccc3s2)c2nonc2c1[N+](=O)[O-]	0	0	83	-	0	0
CCC(C)(C)C1CCc2[nH]nc(C(=O)NCCCNC(=O)OC(C)(C)C)c2C1 (centres undefined)	0	0	69	0	0	50
O=C(Nc1ccc(S(=O)(=O)N2CCCC2)cc1)N1c2ccccc2Sc2ccccc21	0	0	76	0	0	0
CC(C)Cn1c(N)c(C(=O)COC(=O)c2ccc(O)cc2O)c(=O)n(C)c1=O	0	0	0	0	0	-
COc1cc(/C=N/NC(=O)Cc2ccccc2)ccc1Oc1ccc([N+](=O)[O-])cc1[N+](=O)[O-]	0	0	59	0	0	0
CN1CCN(c2ncnc3c2ncn3[C@H]2CN(Cc3ccc(F)cc3)C[C@@H](CO)O2)CC1	-	0	0	0	0	-
